aDG glyco act – activators of alpha-DG glycosylation, primary screen, uHTS, Pro5-aDG cells, AlphaScreen; alpha-DG glycosylation AlphaScreen (IIH6); 0% Pro5, 100% B10-LARGE cell signal; activation, % at 10 µM; 0.22% of 360,000 active;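 active means activation of at least 8% versus controls, or a plate z-score of at least 8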;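 further: Pro5 are CHO cells carrying HIG-tagged alpha-DG that lacks glycosylation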
ADAM10 inh – human ADAM10 inhibitors, primary screen, biochemical, QFRET, HTS | inhibition, % at 7 µM | Disintegrin and metalloproteinase domain-containing protein 10 (Homo sapiens), O14672 | 0.62% of 370,000 active | recombinant ADAM10, EDANS/DABCYL FRET peptide cleavage, 3 h | AID 720582, 2013;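 active means inhibition above a per-campaign cutoff equal to the mean of compounds falling between control-based bounds plus 3 SD, cut at about 20% in these data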
Target sequence (O14672 214-748 limits assumed): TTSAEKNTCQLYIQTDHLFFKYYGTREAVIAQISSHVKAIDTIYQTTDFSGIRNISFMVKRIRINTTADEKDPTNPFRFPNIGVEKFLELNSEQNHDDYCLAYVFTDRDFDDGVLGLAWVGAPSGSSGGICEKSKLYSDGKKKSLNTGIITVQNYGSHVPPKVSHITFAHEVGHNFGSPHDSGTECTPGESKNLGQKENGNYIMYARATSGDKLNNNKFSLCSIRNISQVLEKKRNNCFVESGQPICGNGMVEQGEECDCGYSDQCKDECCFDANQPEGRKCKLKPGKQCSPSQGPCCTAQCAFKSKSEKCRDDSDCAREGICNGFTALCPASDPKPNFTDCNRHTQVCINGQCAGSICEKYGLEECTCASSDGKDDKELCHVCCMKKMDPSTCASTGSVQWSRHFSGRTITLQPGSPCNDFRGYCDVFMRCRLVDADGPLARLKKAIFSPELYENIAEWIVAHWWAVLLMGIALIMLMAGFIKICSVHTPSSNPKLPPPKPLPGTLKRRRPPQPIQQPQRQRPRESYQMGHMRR
V-ATPase pH – regulators of yeast V-ATPase proton pumping, primary screen, pHLuorin cytosolic pH fluorescence | response, % at 10 µM | S. cerevisiae | 0.37% of 350,000 active; in the data active means response mostly above about 7.3%, no sharp cut-off; inactive means mostly below about 5.4%; further: actives read high
Lipid droplet – inhibitors of hepatocyte lipid droplet formation, primary screen, imaging, high-throughput imaging, BODIPY stain | AML12 mouse hepatocytes, oleate lipid droplets | inhibition, % at 6.5 µM | 0.4% of 240,000 active | AID 1656, 2009;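 active means lipid droplet intensity inhibited by at least 50%, with more than 500 cells counted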
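Material: mouse AML12 hepatocyte cell line, fixed after treatment; Timing: compound with oleate, overnight; Technique: high-content imaging of BODIPY-stained droplets and DAPI nuclei; Probe or stimulus: oleate, 100 µM final; Dosing: compound at 6.5 µM only.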
MPTP block – mitochondrial permeability transition pore inhibitors, primary screen, biochemical, isolated mouse mitochondria, absorbance; Ca2+ swelling absorbance, 30 min; inhibition, % at 10 µM; 1.4% of 360,000 active; AID 602449, 2012;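 active means inhibition of 50% or more, scaled per plate between neutral and stimulator controls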
ADAM17 inh – ADAM17 inhibitors, primary screen, biochemical, QFRET | Disintegrin and metalloproteinase domain-containing protein 17 (Homo sapiens), P78536 | recombinant ADAM17, EDANS/DABCYL FRET peptide cleavage | inhibition, % at 6.95 µM | 0.83% of 370,000 active | AID 720648, 2013;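 active means inhibition above the mean of compounds lying between control limits plus 3 SD, set per campaign, cut at about 8.5% in these data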
Rh123 counter – fluorescence retest of MPTP screen hits in isolated mitochondria, single concentration | shares compounds with MPTP block | membrane potential, Rhodamine 123 fluorescence | inhibition, % at 10 µM | 78% of 5,000 active; in the data active means inhibition above about 22%
A number is an active result; 0 = inactive; - = not tested or not shown. Rows were chosen to be rich in hits. Some 3.1% of all compounds tested hit in one or more screens of this group.

SMILES	aDG glyco act	ADAM10 inh	V-ATPase pH	Lipid droplet	MPTP block	ADAM17 inh	Rh123 counter
O=C(/C=C/c1ccccc1)NC(NC(=S)Nc1ccc(Cl)cc1Cl)C(Cl)(Cl)Cl (stereo unspecified)	0	-	0	0	102	-	63
Cc1ccc(S(=O)(=O)N2CCC(=O)N(CCOCc3ccccc3)CC2)cc1	0	0	0	0	0	0	-
O=C(Nc1ccc(F)cc1)Nc1nnc(-c2ccncc2)s1	0	0	0	-	91	0	89
OCc1ccc(-c2nn(Cc3ccccc3)c3ccccc23)o1	0	0	0	-	0	0	-
CCc1nc(SCC(=O)N2CCN(c3ccccc3)CC2)c2c(=O)n(C)c(=O)n(C)c2n1	-	-	-	0	-	-	-
CC1=NN(c2ccc(Cl)cc2)C(=O)C1C(c1ccccc1O)c1c(C)[nH]n(-c2ccc(Cl)cc2)c1=O (stereo unspecified)	0	-	0	0	88	-	24
CCCc1nc(SCC(=O)N2CCC(Cc3ccccc3)CC2)c2c(=O)n(C)c(=O)n(C)c2n1	0	0	0	0	52.5	0	0
COc1ccc(OCc2n(CC(=O)OC3CC(C)CCC3C(C)C)c3ccccc3[n+]2C)cc1 (stereo unspecified)	0	0	0	0	0	0	-
O=C(NCc1ccccc1)c1sc(=S)n2c1[nH]c(=O)c1ccccc12	0	0	0	-	86	0	89
O=C(CNC(=O)c1ccc(Br)o1)Nc1ncccc1O	0	0	0	-	0	0	-
O=[N+]([O-])c1ccc(O)c(/C=N/Nc2ccccc2Cl)c1	0	0	0	0	94	0	91
O=[N+]([O-])c1ccc(O)c(CSc2nnnn2-c2ccccc2)c1	0	0	0	0	78	0	93
O=C(c1cccc(S(=O)(=O)N2CCN(c3ccc(F)cc3)CC2)c1)N1CCCC(C(F)(F)F)C1 (stereo unspecified)	0	0	0	-	73.0	0	84.8
Cc1ccc(C)c2c1[nH]c1ccc([N+](=O)[O-])cc12	0	0	0	0	81.4	0	82.1
Cc1ccc(S(=O)(=O)N2CCN(c3ncnc4sccc34)CC2)cc1	0	0	0	0	82	0	85
CCOc1ccc(CCN2C(=S)N([C@@H](CC(C)C)CN3CCCC3CN3C(=S)NC[C@@H]3Cc3ccc(O)cc3)C[C@@H]2Cc2ccccc2)cc1 (stereo partly specified)	0	0	0	-	0	0	-
COC(=O)c1c(C)oc2ccc(N(C(=O)c3ccncc3)S(=O)(=O)c3ccc(C)cc3)cc12	0	-	0	0	0	-	-
CC(C)(C)C(=O)NC1CCCCN(Cc2cccc(C(F)(F)F)c2)C1=O (stereo unspecified)	-	0	-	-	-	0	-
C=CCn1c(NCCc2ccccc2)nc2c1c(=O)n(C)c(=O)n2C	0	0	0	0	0	0	-
Cc1ccc(-c2noc(C3CCCN(S(=O)(=O)c4ccc5ccccc5c4)C3)n2)o1 (stereo unspecified)	0	0	0	0	0	0	-
COc1ccccc1NC(=O)Cn1cc(C(=O)C2CC2)c2ccccc21	0	0	0	0	0	0	-
Cc1[nH]n(-c2ccccc2)c(=O)c1C(C[N+](=O)[O-])c1ccc(Br)cc1 (stereo unspecified)	0	0	0	0	73	0	37
O=C(NCc1cccnc1)c1ccc(COc2ccc(Cl)cc2)cc1	0	0	0	0	66.5	0	62.8
COc1cccc(C(=O)N/N=C/c2ccc(Oc3ccc([N+](=O)[O-])cn3)c(OC)c2)c1	0	0	0	0	0	0	-
Cc1ccccc1OCCC(=O)Nc1ccc(F)c(Cl)c1	0	0	0	0	85	0	85
CC(C)N=c1scc(-c2ccco2)n1/N=C/c1ccc(O)c(O)c1	0	0	0	-	63.2	0	41.5
Cc1ccc(S(=O)(=O)N2C[C@H]3[C@H]4C(=O)N(c5ccccc5)C(=O)[C@H]4CC(=O)[C@H]3[C@@H]2c2ccc(Cl)cc2)cc1	0	0	-	-	0	0	-
Nc1ccc(-n2nc3ccccc3n2)cc1	0	0	0	-	0	0	-
CCN(CC)C(=O)CC[C@@H]1CC[C@]2(CCCN(S(C)(=O)=O)C2)O1	-	0	-	-	-	0	-
COc1ccc(Cn2c(C)c(C)c(C#N)c2NC(=O)Nc2cccc(Cl)c2)cc1	0	0	0	-	73.7	0	70.4
